Experimental data: PMC8866227 (Clinical Cancer Research, 2021)
Where two headings read alike, the source gives them in different places.

Tests used:
[1] = Losartan plasma pharmacokinetics in dogs; type: in vivo, dog; conditions: for AUC(0-t) / Cmax: dog, plasma, po
human PBMCs [2] = experiment: Gene Set Enrichment Analysis; type: cell-based; conditions: losartan treated vs control PBMCs
[3] = system: CCL2-directed monocyte migration; experiment: Ex vivo CCL2-directed monocyte migration of PBMCs from treated dogs; type: in vivo, dog; conditions: for dogs with reduction of CCL2-mediated ex vivo monocyte migration from baseline: 10 mg/kg cohort
How it was run: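 Blood was drawn at baseline and at rechecks (days 7, 14, 28 in the 10 mg/kg cohort) and ACK-lysed within 1 h. Fresh PBMCs were assayed immediately for CCL2-directed transwell migration. Chemotactic index is the fold-change over negative-control wells, expressed as % of week 0.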

THP-1 cells = experiment: Transwell THP-1 monocyte migration to human OS cell line conditioned media; type: cell-based; conditions: 1 hour pretreatment, 10 μg/mL losartan
How it was run: (§1)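 Four human (THP-1, human PBMC) or four canine (canine PBMC) OS cell lines, kept in DMEM/10% FBS at 37°C and 5% CO2, supplied conditioned media as chemoattractant in transwell migration assays. Wells were run in technical triplicate or quadruplicate. […] Results are mean ± SD, one-way ANOVA with Tukey.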

lung metastatic burden = conditions: cited from earlier work
[4] = system: peripheral blood myeloid cells; experiment: Peripheral blood total myeloid cell counts; type: in vivo, dog; conditions: week 4 posttreatment, low- and high-dose cohorts combined n=19
CCL2–CCR2 signaling = conditions: independent of AT1R; cited from earlier work
human PBMCs [5] = experiment: Transwell human PBMC migration to human OS cell line conditioned media; type: cell-based; conditions: 1 hour pretreatment, 10 μg/mL losartan
How it was run: as §1

human PBMCs [6] = experiment: RNA-seq differential gene expression of losartan-treated human PBMCs; type: cell-based; conditions: losartan 10 μg/mL 24 h vs control
How it was run: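 PBMCs from healthy male and female donors were Ficoll-isolated from EDTA blood and plated at 3e6/mL in RPMI, 10% FBS, penicillin/streptomycin and L-glutamine. […] Extracted RNA was sequenced. Counts were RUVr-normalized, differential expression was called by limma-voom/edgeR, and GSEA was run.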

[7] = system: CCL2-directed migration of canine PBMCs; type: cell-based
CCL2 = experiment: Plasma CCL2 concentration in treated dogs by ELISA; type: in vivo, dog; conditions: for dogs with posttreatment increases in plasma CCL2 / mean increase in plasma CCL2 above baseline: 10 mg/kg cohort
[8] = Systolic blood pressure monitoring in treated dogs; type: in vivo, dog; conditions: 1 and 10 mg/kg cohorts, repeated blood pressure measurements
TGFβ = experiment: Serum TGF-β concentrations in treated dogs; type: in vivo, dog; conditions: high losartan dose 10 mg/kg + toceranib
[9] = system: lung metastatic osteosarcoma; experiment: Clinical response; type: in vivo, dog; conditions: single agent toceranib, dogs with metastatic OS

CCCCc1nc(Cl)c(CO)n1Cc1ccc(-c2ccccc2-c2nn[nH]n2)cc1 [losartan]
mean plasma concentration ([1]; 1 mg/kg oral cohort, OS dogs, ~6 h post dose): 6.8 ng/mL | AUC(0-t) ([1]; 2.5 mg/kg): 303 ng·h/mL | Cmax ([1]; 2.5 mg/kg): 76.7 ng/mL | AUC(0-t) ([1]; 10 mg/kg): 1580 ng·h/mL | Cmax ([1]; 10 mg/kg): 509 ng/mL | pathways significantly (Padj < 0.05) downregulated by GSEA (human PBMCs [2]): 409 pathways | CCL2-mediated ex vivo monocyte migration following treatment ([3]; 1 mg/kg losartan cohort (+ toceranib), OS dogs): unexpectedly increased | dogs with reduction of CCL2-mediated ex vivo monocyte migration from baseline ([3]; week 1): 7 of 14 | dogs with reduction of CCL2-mediated ex vivo monocyte migration from baseline ([3]; week 2): 8 of 15 | dogs with reduction of CCL2-mediated ex vivo monocyte migration from baseline ([3]; week 4): 7 of 11 | THP-1 migration to OS conditioned media (THP-1 cells): significant inhibited | lung metastatic burden in mice (lung metastatic burden): significantly reduced | total peripheral blood myeloid cells (combined monocyte and neutrophil counts) [4]: significant reduction | monocyte recruitment, noncompetitive inhibition of CCL2–CCR2 signaling induced ERK1/2 activation (CCL2–CCR2 signaling): potently inhibits | human PBMC migration to OS conditioned media (human PBMCs [5]): significant inhibited | genes downregulated (human PBMCs [6]): 27 genes | genes upregulated (human PBMCs [6]): 32 genes | CCL2-directed migration of canine PBMCs, % of untreated positive control wells ([7]; losartan 100 ng/mL in vitro): 42% | CCL2-directed migration of canine PBMCs, % of untreated positive control wells ([7]; losartan 10 μg/mL in vitro): 12% | dogs with increases in plasma CCL2 (CCL2; 1 mg/kg cohort, 2 weeks posttreatment): five of six | dogs with posttreatment increases in plasma CCL2 (CCL2; week 2): 12 of 15 | mean increase in plasma CCL2 above baseline (CCL2; week 2): 149.4% | dogs with posttreatment increases in plasma CCL2 (CCL2; week 4): 11 of 12 | mean increase in plasma CCL2 above baseline (CCL2; week 4): 186.3% | hypotension associated with losartan treatment [8]: no dogs experienced any significant hypotension | serum TGFβ posttreatment (TGFβ): no posttreatment changes

Cc1[nH]c(/C=C2\C(=O)Nc3ccc(F)cc32)c(C)c1C(=O)NCCN1CCCC1 [toceranib, toceranib phosphate]
Clinical benefit rate (SD, PR, and CR) [9]: 18% | Progression-free survival, range [9]: 7 to 176 days
